# Measurements from publication PMC11094580 (EFSA Journal, 2024).
# “Also recorded” adds a separate entry of the source. Where two headings read alike, the source gives them in different places.
# What was measured:
# [1] = Octanol/water partition coefficient; type: physicochemical
# Stability in solution = type: physicochemical
# Procedure, shortened: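 Test compound was dissolved at 10 g per 100 g propylene glycol and stored at 25 ± 2°C and 60 ± 5% RH, with sampling at 1, 2, 3 and 4 months; recovery was the read-out. Separately, aqueous buffer solutions (50 mg/kg) at pH 3, 5 and 7 were incubated at 90°C as accelerated testing.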
# [2] = test system: Salmonella typhimurium (TA98, TA100, TA102, TA1535, TA1537) and E. coli WP2uvrA; experiment: Bacterial reverse mutation assay; type: cell-based; details: for concentration with reduction in growth of bacterial background lawns: plate incorporation; for concentration with reduction of bacterial background lawns: pre-incubation
# Wistar rats [3] = experiment: In vivo comet assay in liver and duodenum; set-up: species or system rat; details: 500, 1000, 2000 mg/kg bw per day, Wistar rats, M, gavage
# Wistar rats [4] = experiment: 28-day dose range-finding oral toxicity study in Wistar rats; type: in vivo, rat
# Procedure, shortened: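 Test compound given by gavage at 1000 to 5000 mg/kg bw per day; haematology, clinical chemistry and organ weights, including uterus weight, were recorded.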
# Sprague Dawley rats [5] = experiment: Dose range-finding study for the EOGRT study, dietary; type: in vivo, rat
# Sprague Dawley rats [6] = experiment: Extended one-generation reproductive toxicity; type: in vivo, rat
# [7] = ref Ma et al. (2006), cited from earlier work
# [8] = 10 h post dosing; ref Felgines et al. (2000); cited from earlier work
# Pig caecum = details: anaerobic incubation 0-24 h; ref Labib et al. (2004); cited from earlier work
# human faecal slurries = details: 50 μmol incubated, ref Pereira‐Caro et al. (2015), cited from earlier work
# [9] = test system: Lactobacillus rhamnosus subsp. Rhamnosus NCTC 10302; details: 25 μg/mL, cultures of L. rhamnosus; ref Pereira‐Caro et al. (2016); cited from earlier work
# [10] = test system: Intestinal bacteria isolated from human faeces; details: 5 mg flavonoids in 50 mL broth, 2 days, anaerobic; ref Kim et al. (1998); cited from earlier work
# Clostridium orbiscindens = details: ref Schoefer et al. (2003); cited from earlier work
# CYP450 isoforms = details: read-out: IC50 or Ki values; certain CYP450 isoforms; ref Lu et al. (2011); cited from earlier work
# CYP2C9 = details: ref Lu et al. (2011); cited from earlier work
# CYP2B6 = details: concentrations up to 10 μM; ref Lu et al. (2011); cited from earlier work
# [11] = test system: quinine metabolism in human liver microsomes; details: substrate quinine; ref Fasinu et al. (2013), Ho et al. (2001); cited from earlier work
# [12] = test system: felodipine metabolism by pig intestinal tissue slices; details: ref Fasinu et al. (2010); cited from earlier work
# Wistar rats [13] = details: 50 mg/kg bw per day, 4 weeks; ref Motawi et al. (2014); cited from earlier work
# Wistar rats [14] = details: 200 mg/kg bw per day, 20 weeks, gavage, male rats; ref Ganapathy et al. (2008); cited from earlier work
# [15] = F1 C1A females, high‐dose group
smiles,measurement,setting,value
"O=C1CC(c2ccc(O)cc2)Oc2cc(O)cc(O)c21 (stereo not drawn) [naringenin, 4H‐1‐Benzopyran‐4‐one, 2,3‐dihydro‐5,7‐dihydroxy‐2‐(4‐hydroxyphenyl)‐]",octanol/water partition coefficient,[1],2.52
same,time stable when dissolved in propylene glycol,"Stability in solution; 25 ± 2°C, 60 ± 5% RH",at least 4 months
same,time for which stability was demonstrated,"Stability in solution; aqueous buffer solutions (50 mg/kg) pH 3, 5, 7 at 90°C",up to 8 h
same,Result,"[2]; Experiment 1: 1.5–5000 μg/plate (+/− S9, plate incorporation)",Negative
same,Result,"[2]; Experiment 2: 1.5–5000 μg/plate (+/− S9, pre‐incubation)",Negative
same,frequency of revertant colonies,"[2]; TA102, 50 μg/plate, absence of S9‐mix",262 ± 23.8
same,concentration with reduction in growth of bacterial background lawns,"[2]; TA1537, +/− S9",≥ 1500 μg/plate
same,concentration with reduction in growth of bacterial background lawns,"[2]; all bacterial strains, +/− S9",5000 μg/plate
same,concentration with reduction of bacterial background lawns,"[2]; TA98 and E. coli WP2uvrA, +/− S9",5000 μg/plate
same,concentration with reduction of bacterial background lawns,"[2]; TA100, TA102, TA1535 and TA1537, +/− S9",≥ 1500 μg/plate
same,Result,Wistar rats [3],Negative
same,uterus weight,Wistar rats [4]; gavage 28 days,no effects on uterus weight
same,Mortality,"Wistar rats [4]; gavage, doses from 1000 to 5000 mg/kg bw per day",Mortality was observed at the highest dose tested
same,mean pre-coital interval,"Sprague Dawley rats [5]; 20,000 mg/kg feed (G3)",7.6 days
same,"clinical signs, mortality, morbidity",Sprague Dawley rats [5]; all dose groups,"No clinical signs of toxicity, no mortality or morbidity"
same,dose up to which no toxicity was produced,Sprague Dawley rats [5]; females,≤ 2724 mg/kg bw per day
same,dose up to which no toxicity was produced,Sprague Dawley rats [5]; males,≤ 2205 mg/kg bw per day
same,dietary concentration up to which no toxicity was produced,"Sprague Dawley rats [5]; males 29 days, females 51–62 days","up to 25,000 mg/kg feed"
same,Absolute organ weight,Sprague Dawley rats [6]; F1 C1A females,"↑ G3, G4 thymus; also recorded: ↑ G4 spleen and iliac lymph nodes"
same,Thyroid hormone levels: T4,Sprague Dawley rats [6]; F1 C1A females,T4: –
same,increase in mean platelet count,Sprague Dawley rats [6]; [15],25%
same,mean platelet count,Sprague Dawley rats [6]; [15],1138.20 × 10^3 cells/μL
same,Absolute organ weight,Sprague Dawley rats [6]; F1 C1A males,↓ G2 and G3 testes and iliac lymph nodes; also recorded: ↓ G4 iliac lymph nodes
same,Lymphocyte typing (spleen): T helper cells (CD4+),Sprague Dawley rats [6]; F1 C1A males,"T helper cells (CD4+): ↑ G2, G3 and G4, no dose‐related trend"
same,Thyroid hormone levels: T4,Sprague Dawley rats [6]; F1 C1A males,T4: –
same,Thyroid hormone levels: TSH,Sprague Dawley rats [6]; F1 C1A males,TSH: –
same,Absolute organ weight,Sprague Dawley rats [6]; F1 C1B females,↑ G4 thymus; also recorded: ↑ G3 uterus with cervix
same,Absolute organ weight,Sprague Dawley rats [6]; F1 C1B males,↑ G3 thymus
same,Absolute organ weight,"Sprague Dawley rats [6]; F1 pups (surplus) females, PND 21",PND 21: ↓ G2 spleen; ↑ G3 spleen; ↓ G2 brain
same,Absolute organ weight,"Sprague Dawley rats [6]; F1 pups (surplus) males, PND 21",PND 21: ↑ G3 spleen
same,reduction of anogenital distance (AGD),"Sprague Dawley rats [6]; F1 pups, PND4, highest dose females",4%
same,decreased normal sperm,Sprague Dawley rats [6]; F1‐C1A cohort,~ 1%
same,increased sperm with abnormalities,Sprague Dawley rats [6]; F1‐C1A cohort,50%
same,increase of thymus gland weight,"Sprague Dawley rats [6]; F1‐C1A females, highest dose group",24%
same,reduction of daily sperm production,"Sprague Dawley rats [6]; F1‐C1A males, high dose",2%
same,reduction of daily sperm production,"Sprague Dawley rats [6]; F1‐C1A males, low dose",7%
same,decrease of absolute iliac lymph node weight,"Sprague Dawley rats [6]; F1‐C1A males, mid dose",30%
same,mean pre-coital interval,"Sprague Dawley rats [6]; F1‐CB cohort, G3",7.6 days
same,change in mean pup weight,"Sprague Dawley rats [6]; F2, PND 1, males, group G4‐C1B",−4%
same,change in mean pup weight,"Sprague Dawley rats [6]; F2, PND 4, females, group G4‐C1B",−8%
same,change in mean pup weight,"Sprague Dawley rats [6]; F2, PND 14, females, group G3‐C1B",−5%
same,change in mean pup weight,"Sprague Dawley rats [6]; F2, PND 14, females, group G4‐C1B",−5%
same,"oestrous cycle length, increase following exposure","Sprague Dawley rats [6]; P females, significant in lowest and highest exposed groups",up to 6%
same,mean pre-coital interval,"Sprague Dawley rats [6]; P generation, G4",8 days
same,decrease in mean urinary pH value,"Sprague Dawley rats [6]; P males, high‐dose group",12%
same,increase in mean urinary specific gravity,"Sprague Dawley rats [6]; P males, high‐dose group",1%
same,margin of exposure (MoE),"Sprague Dawley rats [6]; adults, chronic APET as flavouring substance, NOAEL 1320 mg/kg bw per day",1590
same,margin of exposure (MoE),"Sprague Dawley rats [6]; adults, chronic combined exposure incl. other food sources",1390
same,"fertility indices (pregnancy, parturition and gestation)","Sprague Dawley rats [6]; all tested dose groups, P and F1‐C1B generations",100%
same,margin of exposure (MoE),"Sprague Dawley rats [6]; children, acute combined exposure",48
same,margin of exposure (MoE),"Sprague Dawley rats [6]; children, chronic APET as flavouring substance, NOAEL 1320 mg/kg bw per day",630
same,margin of exposure (MoE),"Sprague Dawley rats [6]; children, chronic combined exposure incl. other food sources",550
same,post-implantation loss,Sprague Dawley rats [6]; high‐dose P females,12.6%
same,NOAEL (dietary concentration),Sprague Dawley rats [6]; mid‐dose,"20,000 mg/kg feed"
same,NOAEL,"Sprague Dawley rats [6]; mid‐dose, P males, pre‐cohabitation period",1320 mg/kg bw per day
same,C max for total naringenin,[7]; 30 mg/kg bw,16.9 ng/mL
same,C max of unconjugated naringenin,[7]; 30 mg/kg bw,2.9 ng/mL
same,time to C max for total naringenin (including the conjugates),[7]; 30 mg/kg bw,0.5 h
same,C max for total naringenin,[7]; 90 mg/kg bw,28 ng/mL
same,C max of unconjugated naringenin,[7]; 90 mg/kg bw,3.7 ng/mL
same,plasma half-life of total naringenin,[7]; 90 mg/kg bw,7.6 h
same,time to C max for total naringenin (including the conjugates),[7]; 90 mg/kg bw,2 h
same,C max for total naringenin,[7]; 270 mg/kg bw,43.8 ng/mL
same,C max of unconjugated naringenin,[7]; 270 mg/kg bw,4.4 ng/mL
same,plasma half-life of total naringenin,[7]; 270 mg/kg bw,10.5 h
same,time to C max for total naringenin (including the conjugates),[7]; 270 mg/kg bw,2 h
same,time to C max of unconjugated naringenin,"[7]; 30, 90 or 270 mg/kg bw oral gavage",≤ 15 min
same,naringenin excreted in bile,[7]; bile duct-cannulated rats,12%
same,naringenin excreted in urine,[7],6.25%
same,naringenin in caecal contents,[8],15 μmol/caecum
same,Results: microbial transformation products,Pig caecum,Naringenin was transformed to 3‐(4‐hydroxyphenyl)‐propionic acid and 3‐phenylpropionic acid
same,naringenin remaining,human faecal slurries; after 4 h of incubation,26 to 36 µmol
same,naringenin remaining,human faecal slurries; after 6 h of incubation,13 to 28 µmol
same,naringenin remaining,human faecal slurries; after 24 h of incubation,3 to 8 µmol
same,Recovery,[9],83%
same,Results: bacterial metabolism,[10],transformed to phenolic acids
same,Results: conversion by C. orbiscindens,Clostridium orbiscindens,converted 0.5 mM naringenin to 3‐(4‐hydroxyphenyl) propionic acid
same,IC50,CYP450 isoforms,~10 µM
same,IC50,CYP2C9,< 5 µM
same,inhibition,CYP2B6,No appreciable inhibition
same,IC50,[11],139 to 188 µM
same,IC50,[12],180 µM
same,histopathological examination of the liver,Wistar rats [13],slight inflammatory cell infiltration in the portal areas
same,assessed biochemical parameters in stomach and liver,Wistar rats [14],no significant effects
